The record followed here is ChEMBL document CHEMBL1125609, “Nucleosides and nucleotides. 97. Synthesis of new broad spectrum antineoplastic nucleosides, 2'-deoxy-2'-methylidenecytidine (DMDC) and its derivatives” (J Med Chem, 1991).

≈ marks a conversion by molar mass, not a printed value.

In one experiment the test system is B16. In words: In vitro inhibitory activity against Mouse melanoma (B16) cell line. The class given is functional, cell-based. The method in brief: (§1)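 Each tumor cell line seeded at 1 × 10⁴/well and incubated with or without compound for 72 h; growth measured by MTT reduction, OD 570 nm, % inhibition relative to untreated control wells. IC50 (μg/mL) is the concentration giving 50% inhibition of cell growth.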

The next experiment deals with CCRF-CEM. In words: In vitro inhibitory activity against Human T-cell acute lymphoblastoid leukemia (CCRF CEM) cell line. The class given is functional, cell-based. The method in brief:
as §1

For a further experiment, the system named is HL-60. Kind of experiment: In vitro inhibitory activity against Human promyelocytic leukemia (HL-60) cell line. The class given is functional, cell-based. The method in brief:
as §1

Experiment [1] has as its system KATO III stomach cancer cell line. Kind of experiment: In vitro inhibitory activity against Human gastric carcinoma (KATO III) cell line. Format: functional, cell-based. Summed up: as §1
In another experiment the test system is KB. Kind of experiment: In vitro inhibitory activity against Human oral epidermoid carcinoma (KB) cell line. Format: functional, cell-based. Summed up: as §1
A further experiment concerns L1210. Kind of experiment: In vitro cytotoxic activity against Murine leukemia L1210 cells. As to conditions: Mus musculus. Format: functional, cell-based. Summed up: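 L1210 murine leukemia cells seeded at 1 × 10⁴/well, exposed with or without compound for 72 h; MTT then added and OD 570 nm read. % inhibition = [1 − OD sample/OD control] × 100; IC50 (μg/mL) taken as concentration giving 50% growth inhibition.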

Experiment [2] deals with Lewis lung carcinoma cell line. In words: In vitro inhibitory activity against Mouse Lewis lung carcinoma (3LL) cell line. Format: functional, cell-based. Summed up: as §1
The subject of the next experiment is PC-13. In words: In vitro inhibitory activity against Human lung large-cell carcinoma (PC-13) cell line. The class given is functional, cell-based. The method in brief: as §1
In a further experiment the test system is PC-6. In words: In vitro inhibitory activity against Human lung small-cell carcinoma (PC-6) cell line. The class given is functional, cell-based. The method in brief: as §1
For another experiment, the system named is PC10. Kind of experiment: In vitro inhibitory activity against Human lung squamous cell carcinoma (PC-10) cell line. The class given is functional, cell-based. Summed up:
as §1

The subject of another experiment is PC-14. In words: In vitro inhibitory activity against Human lung adenocarcinoma (PC-14) cell line. The class given is functional, cell-based. Summed up:
as §1

The test system of another experiment is T-24. In words: In vitro inhibitory activity against Human bladder transitional-cell carcinoma (T-24) cell line. Format: functional, cell-based. Summed up: as §1
The subject of the next experiment is U-937. Kind of experiment: In vitro inhibitory activity against Human histiocytic lymphoma (U-937) cell line. Format: functional, cell-based. The method in brief: as §1
The subject of another experiment is MOLT-4. Kind of experiment: In vitro inhibitory activity against Human T-cell acute lymphoblastic leukemia (MOLT-4) cell line. The class given is functional, cell-based. Summed up: as §1
A further experiment deals with P-36 (Homo sapiens). In words: In vitro inhibitory activity against Human melanoma (P-36) cell line.
In another experiment the test system is SW480. Kind of experiment: In vitro inhibitory activity against Human colon adenocarcinoma (SW-480) cell line. Format: functional, cell-based. Summed up: as §1
The next experiment concerns TE-2. Kind of experiment: In vitro inhibitory activity against Human esophagus adenocarcinoma (TE-2) cell line. Format: functional, cell-based. Summed up: as §1

Turning to `C=C1C(n2ccc(N)nc2=O)O[C@H](CO)[C@@H]1O` (stereo partly drawn), the IC50 (usually the point on the concentration scale where inhibition reaches its midpoint) in the experiment with B16 is 3 µg/mL (≈ 12.5 µM); in the experiment on CCRF-CEM, 0.067 µg/mL (≈ 0.28 µM); in the experiment with HL-60, 0.04 µg/mL (≈ 0.167 µM); in experiment [1] it was 8.3 µg/mL (≈ 34.7 µM); in the experiment with KB, 1.4 µg/mL (≈ 5.85 µM); in the experiment with L1210, 0.37 µg/mL (≈ 1.55 µM). The IC50 in [2] was 16 µg/mL (≈ 66.9 µM); in the experiment on PC-13 it was 1 µg/mL (≈ 4.18 µM); with PC-6, 39 µg/mL (≈ 163 µM); in the experiment on PC10, more than 100 µg/mL; in the experiment on PC-14, more than 100 µg/mL; in the experiment on T-24, 1.1 µg/mL (≈ 4.6 µM). The half-inhibitory concentration (IC50) in the experiment on U-937 was 0.44 µg/mL (≈ 1.84 µM); with MOLT-4, 0.041 µg/mL (≈ 0.171 µM); in the experiment with P-36 (Homo sapiens), 0.36 µg/mL (≈ 1.5 µM).
`C=C1C(n2cc(CC)c(=O)[nH]c2=O)O[C@H](CO)[C@@H]1O` (stereo partly drawn) returned a half-inhibitory concentration (IC50) in the experiment with L1210 of more than 100 µg/mL.
Still for that read-out and setting: the result for `C=C1C(n2cc(Cl)c(N)nc2=O)O[C@H](CO)[C@@H]1O` (stereo partly drawn) reads more than 100 µg/mL; that for `C#Cc1cn(C2O[C@H](CO)[C@H](O)C2=C)c(=O)[nH]c1=O` (stereo partly drawn), more than 100 µg/mL.
Same read-out and setting: with `C=C1C(n2cc(C)c(=O)[nH]c2=O)O[C@H](CO)[C@@H]1O` (stereo partly drawn) the figure was 50 µg/mL (≈ 197 µM); with `C=C1C(n2cc(F)c(=O)[nH]c2=O)O[C@H](CO)[C@@H]1O` (stereo partly drawn), more than 100 µg/mL; with `C=C1[C@H](n2ccc(=O)[nH]c2=O)O[C@H](CO)[C@H]1O`, more than 100 µg/mL.
Still for that read-out and setting: with `C=C1C(n2cc(I)c(N)nc2=O)O[C@H](CO)[C@@H]1O` (stereo partly drawn) the figure was more than 100 µg/mL.
For the compound `C=C1C(n2cc(Br)c(=O)[nH]c2=O)O[C@H](CO)[C@@H]1O` (stereo partly drawn), the IC50 in the experiment on L1210 was more than 100 µg/mL.
Still for that read-out and setting: the result for `C=C1C(n2cc(Br)c(N)nc2=O)O[C@H](CO)[C@@H]1O` (stereo partly drawn) reads more than 100 µg/mL.
On the same count and under the same terms, with `C=C1C(n2cc(CC)c(N)nc2=O)O[C@H](CO)[C@@H]1O` (stereo partly drawn) the figure was more than 100 µg/mL.
On the same count and under the same terms, the result for `C=C1C(n2cc(I)c(=O)[nH]c2=O)O[C@H](CO)[C@@H]1O` (stereo partly drawn) reads more than 100 µg/mL.
For the compound `C=C1C(n2cc(F)c(N)nc2=O)O[C@H](CO)[C@@H]1O` (stereo partly drawn), the IC50 worked out at 9.2 µg/mL (≈ 35.8 µM) in the experiment on B16; 0.1 µg/mL (≈ 0.389 µM) with CCRF-CEM; 0.053 µg/mL (≈ 0.206 µM) in the experiment on HL-60; 8.3 µg/mL (≈ 32.3 µM) in [1]; 1.4 µg/mL (≈ 5.44 µM) with KB; 0.33 µg/mL (≈ 1.28 µM) in the experiment on L1210. Also, the IC50 in experiment [2] was 22 µg/mL (≈ 85.5 µM); in the experiment with PC-13, 1.4 µg/mL (≈ 5.44 µM); in the experiment on PC-6, 16 µg/mL (≈ 62.2 µM); in the experiment on PC10, more than 100 µg/mL; with PC-14, more than 100 µg/mL; with SW480, 4.4 µg/mL (≈ 17.1 µM). The half-maximal inhibitory concentration (IC50) in the experiment with T-24 was determined as 0.94 µg/mL (≈ 3.65 µM); in the experiment on TE-2, 1.8 µg/mL (≈ 7 µM); in the experiment with U-937, 0.4 µg/mL (≈ 1.56 µM); in the experiment with MOLT-4 it was 0.03 µg/mL (≈ 0.117 µM); with P-36 (Homo sapiens), 0.25 µg/mL (≈ 0.972 µM).
With `C=C1C(n2cc(Cl)c(=O)[nH]c2=O)O[C@H](CO)[C@@H]1O` (stereo partly drawn), the IC50 in the experiment on L1210 is more than 100 µg/mL.
Consider `C=C1C(n2cc(C)c(N)nc2=O)O[C@H](CO)[C@@H]1O` (stereo partly drawn), for which the IC50 in the experiment with B16 is more than 100 µg/mL; in the experiment with CCRF-CEM, more than 1 µg/mL; in the experiment on HL-60, 3 µg/mL (≈ 11.8 µM); in [1], more than 100 µg/mL; in the experiment on KB, more than 100 µg/mL; in the experiment with L1210 it was 58 µg/mL (≈ 229 µM). The IC50 (in experiment [2]; with PC-13; with PC-6; with PC10; in the experiment on PC-14; in the experiment with SW480) was more than 100 µg/mL each time. For the same compound, the concentration for half-maximal inhibition (IC50) in the experiment with T-24 was more than 100 µg/mL; in the experiment on TE-2 it was more than 100 µg/mL; in the experiment with U-937 it was more than 10 µg/mL; in the experiment with MOLT-4, more than 100 µg/mL; in the experiment with P-36 (Homo sapiens) it was more than 100 µg/mL.
For `Nc1ccn([C@@H]2O[C@H](CO)[C@@H](O)[C@@H]2O)c(=O)n1` [CYTARABINE], the IC50 in the experiment with B16 is 0.24 µg/mL (≈ 0.987 µM); in the experiment with CCRF-CEM it was 0.32 µg/mL (≈ 1.32 µM); in the experiment with HL-60, more than 0.1 µg/mL; in experiment [1], more than 100 µg/mL; with KB it was 30.5 µg/mL (≈ 125 µM); with PC-13, more than 100 µg/mL. Further, the IC50 with PC-6 is 50 µg/mL (≈ 206 µM); in the experiment on PC10 it was more than 100 µg/mL; in the experiment on PC-14, more than 100 µg/mL; in the experiment on SW480 it was more than 100 µg/mL; with T-24, 0.5 µg/mL (≈ 2.06 µM); with TE-2 it was more than 100 µg/mL. The IC50 with U-937 worked out at 0.46 µg/mL (≈ 1.89 µM); in the experiment with P-36 (Homo sapiens), 11.1 µg/mL (≈ 45.6 µM).
Consider `O=c1[nH]cc(F)c(=O)[nH]1` [FLUOROURACIL], for which the IC50 in the experiment on B16 was 2.6 µg/mL (≈ 20 µM); with HL-60, 1.3 µg/mL (≈ 9.99 µM); in experiment [1] it was 3.7 µg/mL (≈ 28.4 µM); with KB, 12.1 µg/mL (≈ 93 µM); in the experiment with PC10, more than 100 µg/mL; with PC-14, 10 µg/mL (≈ 76.9 µM). The half-maximal inhibitory concentration (IC50) was determined as 3.5 µg/mL (≈ 26.9 µM) with U-937 and 10.7 µg/mL (≈ 82.3 µM) in the experiment with P-36 (Homo sapiens).
